Measured values as given in ChEMBL document CHEMBL2417469, “Synthesis of novel analogs of 2-pyrazoline obtained from [(7-chloroquinolin-4-yl)amino]chalcones and hydrazine as potential antitumor and antimalarial agents” (Eur J Med Chem, 2013).

How the values were obtained:
Format in all cases: functional
[1] = test system: MCF7; assay: Cytotoxicity against human MCF7 cells after 48 hrs by SRB assay; details: MCF7, 48 h; for CC50: read-out: LC50 (the source's name)
Method in brief: (§1)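 NCI 60-cell-line screen. Cells preincubated 24 h at 37 °C, 5% CO2; time-zero plates TCA-fixed. Compounds dissolved in DMSO and tested at five concentrations (100, 10, 1.0, 0.1, 0.01 µM) for 48 h continuous exposure. Adherent cells fixed with cold TCA (10% final), then SRB stained; absorbance at 515 nm. GI50, TGI and LC50 calculated from growth relative to time-zero and untreated controls.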

[2] = test system: LOX IMVI; assay: Cytotoxicity against human LOXIMVI cells after 48 hrs by SRB assay; method in brief: as §1
[3] = test system: HOP-92; assay: Cytotoxicity against human HOP92 cells after 48 hrs by SRB assay; details: HOP-92, 48 h; method in brief: as §1
[4] = test system: UO-31; assay: Cytotoxicity against human UO31 cells after 48 hrs by SRB assay; details: UO-31, 48 h
Method in brief: (§2)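 NCI 60-cell screen. Cells grew 24 h (37 °C, 5% CO2) before compound was added. Compounds were in DMSO and diluted in medium with gentamicin, then tested at five levels (100, 10, 1.0, 0.1, 0.01 µM) with 48 h continuous exposure. Adherent cells were fixed with TCA (10% final) and stained with 0.4% SRB, absorbance read at 515 nm. A time-zero plate was included. LC50 is the concentration giving 50% loss of protein relative to time zero.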

[5] = test system: IGROV-1; assay: Cytotoxicity against human IGROV1 cells after 48 hrs by SRB assay; details: IGROV-1, 48 h; method in brief: as §1
[6] = test system: HCC 2998; assay: Cytotoxicity against human HCC2998 cells after 48 hrs by SRB assay; details: HCC 2998, 48 h; method in brief: as §1
[7] = test system: UACC-62; assay: Cytotoxicity against human UACC62 cells after 48 hrs by SRB assay; details: UACC-62, 48 h; for CC50: read-out: LC50 (the source's name); method in brief: as §2
[8] = test system: NCI/ADR-RES; assay: Cytotoxicity against human NCI/ADR-RES cells after 48 hrs by SRB assay; details: for CC50: read-out: LC50 (the source's name); method in brief: as §1
[9] = test system: SNB-19; assay: Cytotoxicity against human SNB19 cells after 48 hrs by SRB assay; details: SNB-19, 48 h; method in brief: as §2
[10] = test system: NCI-H23; assay: Cytotoxicity against human NCI-H23 cells after 48 hrs by SRB assay; details: NCI-H23, 48 h; for CC50: read-out: LC50 (the source's name); method in brief: as §1
[11] = test system: UACC-257; assay: Cytotoxicity against human UACC257 cells after 48 hrs by SRB assay; details: UACC-257, 48 h; method in brief: as §2
[12] = test system: 786-0; assay: Cytotoxicity against human 786-0 cells after 48 hrs by SRB assay; details: 786-0, 48 h; method in brief: as §1
[13] = test system: HCT-15; assay: Cytotoxicity against human HCT15 cells after 48 hrs by SRB assay; details: HCT-15, 48 h; method in brief: as §1
[14] = test system: NCI-H460; assay: Cytotoxicity against human NCI-H460 cells after 48 hrs by SRB assay; details: NCI-H460, 48 h; method in brief: as §1
[15] = test system: BT-549; assay: Cytotoxicity against human BT549 cells after 48 hrs by SRB assay; details: BT-549, 48 h; method in brief: as §1
[16] = test system: HL-60(TB); assay: Cytotoxicity against human HL-60(TB) cells after 48 hrs by SRB assay; details: HL-60, 48 h; method in brief: as §1
[17] = test system: KM12; assay: Cytotoxicity against human KM12 cells after 48 hrs by SRB assay; details: KM12, 48 h; method in brief: as §1
[18] = test system: SF-268; assay: Cytotoxicity against human SF268 cells after 48 hrs by SRB assay; details: SF-268, 48 h; method in brief: as §1
[19] = test system: HOP-62; assay: Cytotoxicity against human HOP62 cells after 48 hrs by SRB assay; details: HOP-62, 48 h; method in brief: as §1
[20] = test system: DU-145; assay: Cytotoxicity against human DU145 cells after 48 hrs by SRB assay; details: DU-145, 48 h; method in brief: as §1
[21] = test system: SK-MEL-5; assay: Cytotoxicity against human SK-MEL-5 cells after 48 hrs by SRB assay; details: SK-MEL-5, 48 h; method in brief: as §1
[22] = test system: MDA-MB-435; assay: Cytotoxicity against human MDA-MB-435 cells after 48 hrs by SRB assay; details: MDA-MB-435, 48 h; method in brief: as §1
[23] = test system: A549; assay: Cytotoxicity against human A549/ATCC cells after 48 hrs by SRB assay; details: A549, 48 h; for CC50: read-out: LC50 (the source's name); method in brief: as §1
[24] = test system: SN12C; assay: Cytotoxicity against human SN12C cells after 48 hrs by SRB assay; method in brief: as §1
[25] = test system: M14; assay: Cytotoxicity against human M14 cells after 48 hrs by SRB assay; details: M14, 48 h; for CC50: read-out: LC50 (the source's name); method in brief: as §1
[26] = test system: NCI-H226; assay: Cytotoxicity against human NCI-H226 cells after 48 hrs by SRB assay; details: NCI-H226, 48 h; method in brief: as §1
[27] = Cytotoxicity against human EKVX cells after 48 hrs by SRB assay; method in brief: as §1
[28] = test system: MDA-MB-231; assay: Cytotoxicity against human MDA-MB-231 cells after 48 hrs by SRB assay; details: MDA-MB-231, 48 h; method in brief: as §1
[29] = test system: PC-3; assay: Cytotoxicity against human PC3 cells after 48 hrs by SRB assay; details: PC-3, 48 h; method in brief: as §1
[30] = test system: OVCAR-4; assay: Cytotoxicity against human OVCAR4 cells after 48 hrs by SRB assay; details: OVCAR-4, 48 h; method in brief: as §1
[31] = test system: OVCAR-3; assay: Cytotoxicity against human OVCAR3 cells after 48 hrs by SRB assay; details: OVCAR-3, 48 h; method in brief: as §1
[32] = test system: MDA-MB-468; assay: Cytotoxicity against human MDA-MB-468 cells after 48 hrs by SRB assay; details: MDA-MB-468, 48 h; method in brief: as §1
[33] = test system: Hs-578T; assay: Cytotoxicity against human Hs578T cells after 48 hrs by SRB assay; method in brief: as §1
[34] = test system: SNB-75; assay: Cytotoxicity against human SNB75 cells after 48 hrs by SRB assay; details: SNB-75, 48 h; method in brief: as §2
[35] = test system: NCI-H522; assay: Cytotoxicity against human NCI-H522 cells after 48 hrs by SRB assay; details: NCI-H522, 48 h; method in brief: as §1
[36] = read-out: LC50 (the source's name)

COc1ccc(C2CC(c3ccc(Nc4ccnc5cc(Cl)ccc45)cc3)=NN2C=O)cc1 (centres undefined) showed a GI50 [1] of 8.78 µM, a CC50 [1] greater than 100 µM and a GI50 [2] of 2.32 µM. For the same compound, the LC50 [2] was greater than 100 µM, the LC50 (concentration killing 50% of cells) [3] was greater than 100 µM and the GI50 [4] was 19.7 µM. For the same compound, the LC50 [4] was greater than 100 µM, the GI50 [5] was 43.1 µM and the LC50 (concentration killing 50% of cells relative to time zero) [5] was greater than 100 µM. For the same compound, the GI50 [6] was 18.1 µM, the LC50 [6] was greater than 100 µM and the GI50 [7] was 5.99 µM. It also gave a CC50 [7] greater than 100 µM, a GI50 [8] of 7.04 µM and a CC50 [8] greater than 100 µM. The GI50 [9] was 5.65 µM, the LC50 [9] was greater than 100 µM and the GI50 [10] was 5.06 µM. It also gave a CC50 [10] greater than 100 µM, a GI50 [11] of 4.39 µM and an LC50 [11] greater than 100 µM. For the same compound, the GI50 [12] was 32 µM, the LC50 [12] was greater than 100 µM and the GI50 [13] was 2.97 µM. The LC50 (concentration killing 50% of cells relative to time zero) [13] was greater than 100 µM, the GI50 [14] was greater than 100 µM and the LC50 [14] was greater than 100 µM. The GI50 [15] was 10.9 µM, the LC50 (50% net cell kill vs time zero) [15] was greater than 100 µM and the GI50 [16] was 2.23 µM. It also gave a CC50 [16, 36] greater than 100 µM, a GI50 [17] of 16.5 µM and an LC50 (concentration killing 50% of cells) [17] greater than 100 µM. It also gave a GI50 [18] greater than 100 µM, an LC50 [18] greater than 100 µM and a GI50 [19] of 43.7 µM. It also gave an LC50 (50% lethal concentration) [19] greater than 100 µM, a GI50 [20] of 38 µM and an LC50 (concentration killing 50% of cells) [20] greater than 100 µM. For the same compound, the GI50 [21] was 0.62 µM, the LC50 (concentration killing 50% of cells present at time zero) [21] was greater than 100 µM and the GI50 [22] was 1.72 µM. It also gave an LC50 [22] greater than 100 µM, a GI50 [23] of 50.3 µM and a CC50 [23] greater than 100 µM. The GI50 [24] was 12.6 µM, the LC50 (50% net cell kill relative to time zero) [24] was greater than 100 µM and the GI50 [25] was 7.67 µM. For the same compound, the CC50 [25] was greater than 100 µM, the GI50 [26] was greater than 100 µM and the LC50 (50% lethal concentration) [26] was greater than 100 µM. For the same compound, the GI50 [27] was greater than 100 µM, the LC50 [27] was greater than 100 µM and the GI50 [28] was 20.1 µM. It also gave an LC50 (concentration killing 50% of cells present at time zero) [28] greater than 100 µM, a GI50 [29] of 9.43 µM and an LC50 [29] greater than 100 µM. The GI50 [30] was 13.4 µM, the LC50 [30] was greater than 100 µM and the GI50 [31] was 14.5 µM. It also gave an LC50 [31] greater than 100 µM, a GI50 [32] of 1 µM and an LC50 [32] greater than 100 µM. It also gave a GI50 [33] greater than 100 µM, an LC50 (50% net cell kill) [33] greater than 100 µM and a GI50 [34] greater than 100 µM. The LC50 (50% net cell kill) [34] was greater than 100 µM.

COc1cccc2c1C(=O)c1c(O)c3c(c(O)c1C2=O)C[C@@](O)(C(=O)CO)C[C@@H]3O[C@H]1C[C@H](N)[C@H](O)[C@H](C)O1 [DOXORUBICIN] gave a GI50 [1] of 0.03 µM, a CC50 [1] of 51.3 µM and a GI50 [2] of 0.07 µM. For the same compound, the GI50 [3] was 0.1 µM, the GI50 [4] was 0.49 µM and the GI50 [5] was 0.17 µM. It also gave a GI50 [6] of 0.26 µM, a GI50 [7] of 0.12 µM and a CC50 [7] of 0.74 µM. It also gave a GI50 [8] of 7.16 µM, a CC50 [8] of 100 µM and a GI50 [9] of 0.04 µM. The GI50 [10] was 0.15 µM, the CC50 [10] was 13.2 µM and the GI50 [11] was 0.14 µM. For the same compound, the GI50 [12] was 0.13 µM, the GI50 [13] was 6.46 µM and the GI50 [14] was 0.02 µM. For the same compound, the GI50 [15] was 0.23 µM, the GI50 [16] was 0.12 µM and the GI50 [17] was 0.27 µM. For the same compound, the GI50 [18] was 0.1 µM, the GI50 [19] was 0.07 µM and the GI50 [35] was 0.03 µM. It also gave a CC50 [35, 36] of 2.8 µM, a GI50 [20] of 0.11 µM and a GI50 [21] of 0.08 µM. It also gave a GI50 [22] of 0.25 µM, a GI50 [23] of 0.06 µM and a CC50 [23] of 100 µM. It also gave a GI50 [24] of 0.07 µM, a GI50 [25] of 0.18 µM and a CC50 [25] of 4.05 µM. For the same compound, the GI50 [26] was 0.05 µM, the GI50 [27] was 0.41 µM and the GI50 [28] was 0.51 µM. It also gave a GI50 [29] of 0.32 µM, a GI50 [30] of 0.37 µM and a GI50 [31] of 0.39 µM. For the same compound, the GI50 [32] was 0.05 µM, the GI50 [33] was 0.33 µM and the GI50 [34] was 0.07 µM.
